The values below come from article PMC11489560 (Molecular Therapy, 2024).

The subject of one experiment is hippocampal slices. Description: Effect of BDNF on LTP in hippocampal slices. On the set-up: species or system rat. The settings on record: control conditions (vehicle-exposed slices); BDNF 30 ng/mL. The essentials: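 Acute hippocampal slices from male Wistar rats (7-10 weeks) recovered at least 60 min in gassed aCSF at 22°C-24°C, then exposed 3 h at room temperature to vehicle (PBS, pH 7.4). BDNF was tested in separate slices from the same rats. LTP magnitude was the normalized change in mean fEPSP slope 50-60 min post-induction versus the 10 min before induction.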

The next experiment relates to hippocampal synaptosomes. Description: [3H]Glutamate release from hippocampal synaptosomes, effect of BDNF. On the set-up: species or system rat. The conditions noted are these: control conditions; BDNF 30 ng/mL. The essentials: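 Hippocampal slices from male Wistar rats (7-10 weeks) were exposed 3 h to vehicle (PBS), then synaptosomes were isolated via 45% Percoll in KHR. Synaptosomes (1-2 mg/mL protein) equilibrated 5 min at 37°C in oxygenated aCSF and were loaded with [3H]glutamate, then given two K+ depolarizations. Release was expressed as % of total radioactivity per time point, and internal control curves from the same batch were subtracted. The BDNF effect was the integrated S2 peak area above basal tritium release.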

B1: brain-derived neurotrophic factor (protein, UniProt P23560 19-247, looked up)
Neurotrophic factor BDNF …: APMKEANIRGQGGLAYPGVRTHGTLESVNGPKAGSRGLTSLADTFEHVIEELLDEDQKVRPNEENNKDADLYTSRVMLSSQVPLEPPLLFLLEEYKNYLDAANMSMRVRRHSDPARRGELSVCDSISEWVTAADKKTAVDMSGGTVTVLEKVPVSKGQLKQYFYETKCNPMGYTKEGCRGIDKRHWNSQCRTTQSYVRALTMDSKKRIGWRFIRIDTSCVCTLTIKRGR
Take B1: the LTP magnitude result in the experiment with hippocampal slices is on record as “potentiated”. Also, the “K+-evoked glutamate release” value in the experiment on hippocampal synaptosomes is recorded as “potentiated”.
